Measured values taken from ChEMBL document CHEMBL5104156, “Development of subtype-selective covalent ligands for the adenosine A2B receptor by tuning the reactive group” (RSC Med Chem, 2022).
Activity calls are given as the source filed them. No cut-off for these calls is given here.

What was measured:
Format in all cases: cell membranes
[1] = target: T1, Adenosine receptor A2b (Homo sapiens) (UniProt P29275); test: Ratio of Ki for displacement of [3H]PSB-603 from human adenosine A2B receptor expressed in CHO cell membrane to Ki for displacement of [3H]PSB-603 from human adenosine A2B receptor expressed in CHO cell membrane preincubated for 4hrs
T1 sequence (whole entry): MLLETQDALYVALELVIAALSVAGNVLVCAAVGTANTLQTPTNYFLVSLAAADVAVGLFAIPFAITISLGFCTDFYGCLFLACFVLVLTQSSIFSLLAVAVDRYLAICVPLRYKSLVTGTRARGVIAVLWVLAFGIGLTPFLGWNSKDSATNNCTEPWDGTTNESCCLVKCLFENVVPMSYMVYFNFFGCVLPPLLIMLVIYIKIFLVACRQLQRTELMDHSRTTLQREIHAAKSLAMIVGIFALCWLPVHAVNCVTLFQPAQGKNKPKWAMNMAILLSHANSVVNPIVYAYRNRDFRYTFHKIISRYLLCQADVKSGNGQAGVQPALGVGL
Procedure, shortened: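 CHO-spap-hA2BAR membranes (30 µg protein) in 50 mM Tris-HCl pH 7.4 with 0.1% CHAPS. Nonspecific binding was set with 10 µM ZM241385. Filtration was followed by scintillation counting.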

[2] = target: Adenosine receptor A2a (Homo sapiens) (UniProt P29274); test: Displacement of [3H]ZM241385 from human adenosine A2A receptor expressed in HEK293 cell membrane at 1 uM and measured after 0.5 hrs by radioligand displacement assay
[3] = target: T2, Adenosine receptor A1 (Homo sapiens) (UniProt P30542); test: Displacement of [3H]DPCPX from human adenosine A1 receptor expressed in CHO cell membrane at 1 uM and measured after 0.5 hrs by radioligand displacement assay
T2 sequence (whole entry): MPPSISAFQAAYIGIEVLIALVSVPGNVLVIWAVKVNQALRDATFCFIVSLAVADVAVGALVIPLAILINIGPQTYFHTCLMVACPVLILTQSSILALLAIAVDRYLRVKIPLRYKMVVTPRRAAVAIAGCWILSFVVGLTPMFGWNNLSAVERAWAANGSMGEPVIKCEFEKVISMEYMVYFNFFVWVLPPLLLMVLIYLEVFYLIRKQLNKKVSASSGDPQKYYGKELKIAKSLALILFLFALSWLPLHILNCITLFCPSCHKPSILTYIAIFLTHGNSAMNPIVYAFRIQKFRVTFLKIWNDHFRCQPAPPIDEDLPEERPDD

Adenosine receptor A2b [4] = target: T3, Adenosine receptor A2b (Homo sapiens, UniProt P29275); test: Displacement of [3H]PSB-603 from human adenosine A2B receptor expressed in CHO cell membrane and measured after 0.5 hrs by radioligand displacement assay
T3 sequence (P29275 whole entry): T1 sequence (whole entry)

[5] = target: T4, Adenosine receptor A3 (Homo sapiens) (UniProt P0DMS8); test: Displacement of [3H]PSB-11 from human adenosine A3 receptor expressed in CHO cell membrane at 1 uM preincubated for 4 hrs followed by [3H]PSB-11 addition and measured after 0.5 hrs by radioligand displacement assay; details: time 4.5 hrs
T4 sequence (whole entry): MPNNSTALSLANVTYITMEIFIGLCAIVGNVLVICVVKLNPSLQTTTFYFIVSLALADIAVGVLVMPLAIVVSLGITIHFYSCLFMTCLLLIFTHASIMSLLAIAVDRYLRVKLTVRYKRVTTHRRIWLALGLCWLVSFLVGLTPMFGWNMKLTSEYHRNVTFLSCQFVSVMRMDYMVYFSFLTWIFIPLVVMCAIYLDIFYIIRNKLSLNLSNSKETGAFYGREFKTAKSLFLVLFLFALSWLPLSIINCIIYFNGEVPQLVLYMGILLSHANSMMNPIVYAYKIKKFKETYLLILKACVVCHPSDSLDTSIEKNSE

[6] = target: T2, Adenosine receptor A1 (Homo sapiens); test: Displacement of [3H]DPCPX from human adenosine A1 receptor expressed in CHO cell membrane at 1 uM preincubated for 4 hrs followed by [3H]DPCPX addition and measured after 0.5 hrs by radioligand displacement assay; details: time 4.5 hrs
Adenosine receptor A2b [7] = target: T3, Adenosine receptor A2b; test: Displacement of [3H]PSB-603 from human adenosine A2B receptor expressed in CHO cell membrane preincubated for 4 hrs followed by [3H]PSB-603 addition and measured after 0.5 hrs by radioligand displacement assay
[8] = target: Adenosine receptor A2a (Homo sapiens) (UniProt P29274); test: Displacement of [3H]ZM241385 from human adenosine A2A receptor expressed in HEK293 cell membrane at 1 uM preincubated for 4 hrs followed by [3H]ZM241385 addition and measured after 0.5 hrs by radioligand displacement assay; details: time 4.5 hrs
[9] = target: T4, Adenosine receptor A3 (Homo sapiens); test: Displacement of [3H]PSB-11 from human adenosine A3 receptor expressed in CHO cell membrane at 1 uM and measured after 0.5 hrs by radioligand displacement assay
[10] = target: T1, Adenosine receptor A2b (Homo sapiens); test: Displacement of [3H]PSB-603 from human adenosine A2B receptor expressed in CHO cell membrane assessed as covalent adduct formation at 1 uM preincubated followed by 4 times washing treatment and then with [3H]PSB-603 exposure by radioligand displacement assay
Procedure, shortened: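 CHO-spap-hA2BAR membranes (80 µg protein) were shaken 2 h at 25 °C with ligand, added as a 1 µM solution, in 0.1% CHAPS/50 mM Tris-HCl pH 7.4. The washed set was pelleted, resuspended and shaken 10 min at 25 °C, repeated three times; an unwashed set was kept for comparison. Both sets then had [3H]PSB-603 (1.5 nM solution) added for 2 h at 25 °C, with nonspecific binding set by 10 µM ZM241385. Filtration, then scintillation counting.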

Chain of Adenosine receptor A2a (Homo sapiens) (P29274 whole entry): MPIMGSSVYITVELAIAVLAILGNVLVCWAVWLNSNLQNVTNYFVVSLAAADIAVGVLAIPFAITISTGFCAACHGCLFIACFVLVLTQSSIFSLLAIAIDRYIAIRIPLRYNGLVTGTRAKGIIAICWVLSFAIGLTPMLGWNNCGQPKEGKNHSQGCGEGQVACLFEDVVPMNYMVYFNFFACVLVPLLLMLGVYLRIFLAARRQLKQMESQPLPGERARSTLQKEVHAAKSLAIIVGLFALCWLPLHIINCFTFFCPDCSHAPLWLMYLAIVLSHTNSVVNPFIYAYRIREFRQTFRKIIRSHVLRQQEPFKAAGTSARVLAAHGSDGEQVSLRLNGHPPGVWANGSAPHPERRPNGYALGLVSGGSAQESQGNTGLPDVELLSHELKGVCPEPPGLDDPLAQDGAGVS

Row | Structure (SMILES) | Ratio Ki [1] | Activity [2] [%] | Activity [3] [%] | Ki (Adenosine receptor A2b [4]) [nM] | Activity [5] [%] | Activity [6] [%] | Ki (Adenosine receptor A2b [7]) [nM] | Activity [8] [%] | Activity [9] [%] | Activity [10]
1 | CCCn1c(=O)[nH]c2nc(-c3cccc(OS(=O)(=O)F)c3)[nH]c2c1=O | 1.6 | 2 | 6 | 141 | 5 | 1 | 70.8 | 0 | 14 | –
2 | CCCn1c(=O)c2[nH]c(-c3ccc(OS(=O)(=O)F)cc3)nc2n(CCC)c1=O | 1 | 63 | 79 | 49 | 49 | 85 | 51.3 | 69 | 47 | –
3 | CCCn1c(=O)[nH]c2nc(-c3ccc(N=C=S)cc3)[nH]c2c1=O | 3.4 | 25 | 51 | 2.14 | 66 | 97 | 0.661 | 27 | 15 | –
4 | CCCn1c(=O)c2[nH]c(-c3ccc(S(=O)(=O)F)cc3)nc2n(CCC)c1=O | 27.3 | 54 | 61 | 60.3 | 5 | 69 | 2.4 | 55 | 12 | –
5 | CCCn1c(=O)c2[nH]c(-c3ccc(N=C=S)cc3)nc2n(CCC)c1=O | 7.7 | 40 | 77 | 24 | 96 | 92 | 3.24 | 39 | 48 | –
6 | CCCn1c(=O)c2[nH]c(-c3cccc(OS(=O)(=O)F)c3)nc2n(CCC)c1=O | 1.2 | 13 | 76 | 562 | 58 | 77 | 525 | 12 | 64 | –
7 | CCCn1c(=O)[nH]c2nc(-c3ccc(OS(=O)(=O)F)cc3)[nH]c2c1=O | 2.2 | 35 | 17 | 11.7 | 8 | 12 | 5.5 | 24 | 8 | Active
8 | CCCn1c(=O)c2[nH]c(-c3cccc(N=C=S)c3)nc2n(CCC)c1=O | 19.3 | 47 | 73 | 617 | 100 | 96 | 49 | 34 | 89 | –
9 | CCCn1c(=O)[nH]c2nc(-c3cccc(S(=O)(=O)F)c3)[nH]c2c1=O | 10.2 | 20 | 6 | 132 | 10 | 36 | 13.2 | 6 | 14 | –
10 | CCCn1c(=O)[nH]c2nc(-c3ccc(S(=O)(=O)F)cc3)[nH]c2c1=O | 12.1 | 52 | 29 | 7.94 | 9 | 41 | 0.676 | 43 | 7 | Active
11 | CCCn1c(=O)c2[nH]c(-c3cccc(S(=O)(=O)F)c3)nc2n(CCC)c1=O | 7.1 | 19 | 52 | 955 | 43 | 61 | 158 | 23 | 30 | –
12 | CCCn1c(=O)[nH]c2nc(-c3cccc(N=C=S)c3)[nH]c2c1=O | 74.3 | 0 | 7 | 110 | 95 | 16 | 2.82 | 6 | 58 | –
